18 compounds from ChEMBL document CHEMBL1123291, “Modified di- and tripeptides of the C-terminal portion of oxytocin and vasopressin as possible cognition activation agents” (1986) can be followed below.

Assay type in all cases: functional
Experiment [1] has as its system Rattus norvegicus. Description: Ability (% reversal in rats) to reverse electroconvulsive shock-induced amnesia in rodents at a dose of 0.10 (mg/kg) (following intramuscular dosing). The method, boiled down: (§1)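 Passive avoidance (step-through, lighted vs darkened compartment). […], ECS (20 mA, 1 s) was given transcorneally via saline-soaked electrodes, and maximal hindlimb extension was required. Drug was given im at selected doses 2 h post-training. One hour later, entry latency to the dark side was recorded, with 60 s counted as retention. At least 75% of ECS controls had to be amnesic. Replicates were mostly not run.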

For experiment [2], the system named is Rattus norvegicus. Description: Ability (% reversal in rats) to reverse electroconvulsive shock-induced amnesia in rodents at a dose of 0.010 (mg/kg) administered intramuscularly (im). The procedure, abridged: as §1
Experiment [3] relates to Rattus norvegicus. Kind of experiment: Ability (% reversal in rats) to reverse electroconvulsive shock-induced amnesia in rodents at a dose of 0.0010 (mg/kg) (following i.m. administration). The method, boiled down: as §1

Residues, ends and D or L forms follow the SMILES beside them. *: point of attachment. Cbz = O=C(OCc1ccccc1)*; Boc = CC(C)(C)OC(=O)*

In the case of `CC(C)CC(COCC(=O)O)NC(=O)C1CCCN1C(=O)OCc1ccccc1` (centres undefined), the Reversal in experiment [1] is 0%; in experiment [2] it was 0%; in experiment [3], 29%.
As for `CC(C)CC(COCC(N)=O)NC(=O)C1CCCN1C(=O)OCc1ccccc1` (centres undefined), the figures for the Reversal in experiment [1], in experiment [2] and in experiment [3] were 14%, 57% and 42%, respectively.
For `CCCNC(=O)C(CC(C)C)SCC1CCCN1C(=O)OCc1ccccc1` (centres undefined), the Reversal in experiment [1] worked out at 20%; in experiment [2], 20%; in experiment [3], 60%.
Consider `O=C(O)CNC(=O)COCC1CCCN1C(=O)OCc1ccccc1` (centres undefined), for which the Reversal amounted to 57% in experiment [1], 43% in experiment [2] and 14% in experiment [3].
For `CC(C)CC(CSCC(=O)O)NC(=O)c1ccccn1` (centres undefined), the Reversal in experiment [1] was found to be 14%; in experiment [2], 0%; in experiment [3], 57%.
In the same order, the values of `CC(C)(C)OC(=O)N1CCCC1CN[C@@H](CCCCNC(=O)OCc1ccccc1)C(=O)NCC(N)=O` (some centres undefined) are 16%, 33% and 16%.
In the same order, the values of `NC(=O)CNC(=O)COCC1CCCN1C(=O)OCc1ccccc1` (centres undefined) are 20%, 33% and 56%.
The matching figures for `NC(=O)CC[C@@H]1NC(=O)[C@H](Cc2ccccc2)NC(=O)[C@H](Cc2ccc(O)cc2)NC(=O)[C@@H](N)CSSC[C@@H](C(=O)N2CCC[C@H]2C(=O)N[C@@H](CCCN=C(N)N)C(=O)NCC(N)=O)NC(=O)[C@H](CC(N)=O)NC1=O`: 60%, 100% and 0%.
For `CC(C)CC(CSCC(N)=O)NCC1CCCN1C(=O)OCc1ccccc1` (centres undefined), the Reversal in experiment [1] came out at 25%; in experiment [2] it was 25%; in experiment [3] it was 45%.
As for `CC(C)CC(OCC1CCCN1C(=O)OCc1ccccc1)C(=O)NCC(N)=O` (centres undefined), the Reversal turned out to be 0% in experiment [1], 0% in experiment [2] and 33% in experiment [3].
As for `Cc1ccc(S(=O)(=O)N2CCCC2CNC(CC(C)C)C(=O)NCC(=O)O)cc1` (centres undefined), the Reversal in experiment [1] is 0%; in experiment [2], 33%; in experiment [3], 33%.
`CCSCCNC(=O)C(CC(C)C)SCC1CCCN1C(=O)OCc1ccccc1` (centres undefined): the Reversal is 0% in experiment [1], 0% in experiment [2] and 33% in experiment [3].
Turning to `CC(C)(C)OC(=O)NCCCC[C@H](NC(=O)[C@@H]1CCCN1C(=O)OCc1ccccc1)C(=O)NCC(N)=O` (Cbz-Pro-Lys(Boc)-Gly-NH2), the Reversal in experiment [1] was found to be 0%; in experiment [2], 0%; in experiment [3], 50%.
With `CC(C)CC(/C=C/CC(N)=O)NC(=O)C1CCCN1C(=O)OCc1ccccc1` (centres undefined), the results for the Reversal in experiment [1], in experiment [2] and in experiment [3] were 44%, 77% and 33%, respectively.
For `CC(C)CC(OCC1CCCN1C(=O)OCc1ccccc1)C(=O)NCC(=O)O` (centres undefined), the Reversal was found to be 43% in experiment [1], 71% in experiment [2] and 29% in experiment [3].
In the same order, the values of `Cc1ccc(C(=O)NC(CSCC(=O)O)CC(C)C)s1` (centres undefined) are 20%, 60% and 60%.
For the compound `Cc1ccc(S(=O)(=O)N2CCCC2C(=O)NC(CNCC(=O)O)CC(C)C)cc1` (centres undefined), the Reversal in experiment [1] is reported as 17%; in experiment [2], 33%; in experiment [3], 17%.
For `O=C(NCCCCC(SCC1CCCN1C(=O)OCc1ccccc1)C(=O)[O-])OCc1ccccc1.[Na+]` (centres undefined), the results for the Reversal in experiment [1], in experiment [2] and in experiment [3] were 45%, 12% and 45%, respectively.
